ChEMBL document CHEMBL4346690, “Structure-activity relationship studies of (E)-3,4-dihydroxystyryl alkyl sulfones as novel neuroprotective agents based on improved antioxidant, anti-inflammatory activities and BBB permeability” (Eur J Med Chem, 2019)
Calls of active or inactive are those of the source. The calls are words filed in the database; no cut-off is given here.

Tests used:
[1] = Cytotoxicity against rat PC12 cells assessed as cell viability at 100 uM after 24 hrs by MTT assay; type: cell-based, PC-12; conditions: read-out: Activity
In short: (§1)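 Cells kept in high-glucose DMEM with 10% FBS and 1% PS at 37 °C, 5% CO2. Plated 1 day, then compounds for 24 h; viability by MTT at 100 µM as ODtreated/ODcontrol × 100%, untreated = 100%. Mean ± SD, n = 3.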

[2] = Anti-neuroinflammatory activity in […] BV2 cells assessed as reduction in LPS-induced NO production preincubated for 3 hrs followed by LPS stimulation for 24 hrs by Griess assay; type: functional, cell-based; conditions: BV-2
In short: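 BV2 microglia seeded 3 × 10^5 cells mL−1 for 1 day; compounds in medium added for 3 h, then LPS (final 100 ng mL−1) for a further 24 h. Supernatant mixed with Griess reagent, absorbance at 540 nm. Inhibition % from NO release of LPS-only, unstimulated and compound+LPS wells; IC50 reported; mean ± SD, n = 3.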

PC-12 [3] = test: Neuroprotection against H2O2-induced cell death in rat PC12 cells assessed as decrease in late apoptotic cells at 10 uM preincubated for 3 hrs followed by H2O2 addition and measured 3 hrs by Annexin V-FITC/propidium iodide staining based fluorescence microscopic method; type: functional
In short: (§2)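 PC12 cells (1.5 × 10^5 cells mL−1, 35 mm dishes) plated 1 day, pretreated 3 h at 2.5 or 10 µM, then exposed to H2O2 (final 400 µM) for 3 h. Washed with ice-cold PBS, stained with Annexin V-FITC and PI in binding buffer for 5 min at 25 °C in the dark, and counted by fluorescence microscopy as early (AV+) or late (AV+PI+) apoptotic cells.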

PC-12 [4] = test: Neuroprotection against H2O2-induced cell death in rat PC12 cells assessed as decrease in apoptotic cells at 2.5 uM preincubated for 3 hrs followed by H2O2 addition and measured 3 hrs by Annexin V-FITC/propidium iodide staining based fluorescence microscopic method; type: functional; in short: as §2
[5] = Potency index, ratio of IC50 for CAPE to IC50 for test compound for anti-neuroinflammatory activity in […] BV2 cells; type: functional
[6] = Potency index, ratio of IC50 for (E)-4-(2-((3-phenylpropyl)sulfonyl)vinyl)benzene-1,2-diol to IC50 for test compound for anti-neuroinflammatory activity in […] BV2 cells; type: functional
[7] = Antioxidant activity assessed as DPPH radical scavenging activity after 1 hr by […]; type: functional
In short: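 DPPH (0.2 mM) in ethanol mixed with sample, kept 1 h at room temperature, absorbance read at 517 nm. Scavenging % = [1−(Ac−Ab)/A0]×100, where Ab is the sample in ethanol without DPPH and A0 is the ethanol+DPPH control. EC50 reported; vitamin C used as reference antioxidant; mean ± SD, n = 3.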

PC-12 [8] = test: Neuroprotection against H2O2-induced cell death in rat PC12 cells assessed as increase in cell viability at 5 uM preincubated for 3 hrs followed by H2O2 addition and measured after 3 hrs by MTS assay relative to CAPE; type: functional
In short: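 PC12 cells plated at 2 × 10^5 cells/mL for 1 day, pretreated with compound (2.5, 5, 10 µM) for 3 h, then H2O2 added (final 400 µM) for 3 h. Viability read by MTS at 490 nm, untreated cells = 100%. Mean ± SD, n = 3.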

PC-12 [9] = test: Neuroprotection against H2O2-induced cell death in rat PC12 cells assessed as decrease in early apoptotic cells at 10 uM preincubated for 3 hrs followed by H2O2 addition and measured 3 hrs by Annexin V-FITC/propidium iodide staining based fluorescence microscopic method; type: functional; in short: as §2
[10] = Inhibition of soybean 15-LOX using arachidonic acid or linoleic acid as substrate incubated for 10 mins by colorimetric lipoxygenase inhibitor screening assay kit method; parameters: species or system Glycine max
In short: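 Soybean 15-LOX in a colorimetric kit: enzyme plus compound (1.25–100 µM, in assay buffer), reaction started with arachidonic or linoleic acid substrate, shaken at least 10 min. Chromogen added to stop and develop, absorbance at 490–500 nm; IC50 determined, mean ± SD, n = 3.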

[11] = Cytotoxicity against […] BV2 cells assessed as cell viability at 100 uM after 24 hrs by MTT assay; type: cell-based; conditions: read-out: Activity; in short: as §1
PC-12 [12] = test: Neuroprotection activity in rat PC12 cells assessed as reduction in H2O2-induced cell death preincubated for 3 hrs followed by H2O2 addition and measured after 3 hrs by MTS assay; type: functional, cell-based
In short: (§3)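 PC12 cells plated at 2 × 10^5 cells mL−1 for 1 day, pretreated 3 h with compounds, then H2O2 (final 400 µM) for 3 h. Viability by MTS at 490 nm relative to untreated cells (100%); single-concentration tests at 2.5, 5, 10 µM and IC50 values; mean ± SD, n = 3.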

PC-12 [13] = test: Neuroprotection against H2O2-induced cell death in rat PC12 cells assessed as increase in cell viability at 2.5 to 5 uM preincubated for 3 hrs followed by H2O2 addition and measured after 3 hrs by MTS assay; type: functional, cell-based; in short: as §3
PC-12 [14] = test: Neuroprotection activity in rat PC12 cells assessed as reduction in 6-OHDA-induced cell damages at 10 uM preincubated for 3 hrs followed by H2O2 addition and measured after 24 hrs by MTT assay relative to control; type: functional, cell-based; conditions: in the assay text read “6-OHDA addition” for “H2O2 addition”
In short: (§4)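 PC12 cells plated at 2 × 10^5 cells mL−1 for 1 day, pretreated 3 h with compounds at 2.5, 5 or 10 µM, then 6-OHDA (final 250 µM) added for 24 h. Viability by MTT, absorbance 570 nm; untreated cells = 100%; mean ± SD, n = 3.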

[15] = Cytotoxicity against […] BV2 cells assessed as cell viability at 0.625 to 40 uM after 24 hrs by MTS assay; type: cell-based; conditions: read-out: Activity
In short: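 Viability of BV2 cells read by MTS under the NO-assay conditions: 3 h compound (0.625–40 µM) pretreatment followed by LPS 100 ng mL−1 for 24 h.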

PC-12 [16] = test: Neuroprotection activity in rat PC12 cells assessed as reduction in 6-OHDA-induced cell damages at 2.5 uM preincubated for 3 hrs followed by H2O2 addition and measured after 24 hrs by MTT assay relative to control; type: functional, cell-based; conditions: in the assay text read “6-OHDA addition” for “H2O2 addition”; in short: as §4

Row | SMILES | viability at 24 h, 100 µM [1] | IC50 [2] | Activity (PC-12 [3]) | Activity (PC-12 [4]) | Ratio IC50 [5] | Ratio IC50 [6] | EC50 [7] | Activity (PC-12 [8]) | Activity (PC-12 [9]) | IC50 [10] | viability at 24 h, 100 µM [11] | IC50 (PC-12 [12]) | Activity (PC-12 [13]) | Activity (PC-12 [14]) | viability at 24 h, up to 40 µM [15] | Activity (PC-12 [16])
1 | O=S(=O)(/C=C/c1ccc(O)c(O)c1)CCCC1CCCC1 | 70.5% | 1.6 µM | Active | Active | 4 | 8 | 6.3 µM | 30% | Active | 103 µM | 72.4% | 1.28 µM | Active | Active | > 90% | Active
2 | O=S(=O)(/C=C/c1ccc(O)c(O)c1)CCCc1ccccc1 | 86.1% | 13.4 µM | Active | Active | – | – | 11.5 µM | – | Active | 140 µM | 72% | 1.86 µM | – | Active | > 90% | –
3 | CC(Cc1ccc(O)c(O)c1)C(C)Cc1ccc(O)c(O)c1 (stereo not drawn) [NORDIHYDROGUAIARETIC ACID] | – | – | – | – | – | – | – | – | – | 2.1 µM | – | – | – | – | – | –
